This note sets out measurements from ChEMBL document CHEMBL4376880, “Developing Inhibitors of the p47phox-p22phox Protein-Protein Interaction by Fragment-Based Drug Discovery” (J Med Chem, 2020).

Assay [1] deals with T1, Neutrophil cytosol factor 1 (Homo sapiens, UniProt P14598). Nature of the assay: Covalent inhibition of recombinant human His-tagged p47phox SH3A-B domain (151 to 285 residues) expressed in Escherichia coli BL21 (DE3) cells interaction with Cy5-p22phox149-162 incubated for 10 mins by fluorescence polarization competition assay.
T1 sequence (P14598 whole entry, the tested form may be a part): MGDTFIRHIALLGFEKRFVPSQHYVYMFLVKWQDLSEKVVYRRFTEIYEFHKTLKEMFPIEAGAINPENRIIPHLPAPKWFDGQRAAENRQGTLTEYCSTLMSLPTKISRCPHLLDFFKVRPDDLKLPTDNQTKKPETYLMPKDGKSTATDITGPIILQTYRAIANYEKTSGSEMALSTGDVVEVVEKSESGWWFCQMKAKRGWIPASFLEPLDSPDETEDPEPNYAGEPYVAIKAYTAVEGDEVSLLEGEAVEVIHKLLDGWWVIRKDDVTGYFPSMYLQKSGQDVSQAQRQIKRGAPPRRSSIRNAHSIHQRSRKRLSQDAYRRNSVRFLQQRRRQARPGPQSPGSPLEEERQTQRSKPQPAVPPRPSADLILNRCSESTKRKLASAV
Assay [2] addresses T1, Neutrophil cytosol factor 1. Nature of the assay: Binding affinity to immobilized recombinant human His-tagged p47phox SH3A-B domain (151 to 285 residues) expressed in Escherichia coli BL21 (DE3) cells assessed as dissociation constant by SPR assay. For orientation: Surface plasmon resonance follows binding to a sensor surface in real time, without labels.
Assay [3] has the same target. Nature of the assay: Covalent inhibition of recombinant human His-tagged p47phox SH3A-B domain (151 to 285 residues) expressed in Escherichia coli BL21 (DE3) cells interaction with Cy5-p22phox149-162 incubated for 10 mins in presence of TCEP by fluorescence polarization competition assay. The procedure, abridged:
(§1)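 Heterologous competition FP. The compound was titrated as a 12-point two-fold series in duplicate against 1.25 μM p47phox SH3A-B and 5 nM Cy5-p22phox149-162. Buffer was HBS (50 mM Hepes, 150 mM NaCl, 0.005% Tween 20, pH 7.4), with or without TCEP. Incubation was 10 min or 2 h at room temperature before the FP read.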
(Fluorescence polarisation rises when a labelled molecule tumbles more slowly, as on binding a larger partner.)

The target is the same in assay [4]. Put plainly: Ratio of Ki for recombinant human His-tagged p47phox SH3A-B domain (151 to 285 residues) expressed in Escherichia coli BL21 (DE3) cells in presence of TCEP to Ki for recombinant human His-tagged p47phox SH3A-B domain (151 to 285 residues) expressed in Escherichia coli BL21 (DE3) cells by fluorescence polarization competition assay. The essentials:
as §1

Assay [5] has the same target. Put plainly: Covalent inhibition of recombinant human His-tagged p47phox SH3A-B domain (151 to 285 residues) expressed in Escherichia coli BL21 (DE3) cells interaction with Cy5-p22phox149-162 incubated for 2 hrs by fluorescence polarization competition assay. The essentials:
as §1

For assay [6] the target is unchanged. Put plainly: Non-reversible binding affinity to immobilized recombinant human His-tagged p47phox SH3A-B domain (151 to 285 residues) expressed in Escherichia coli BL21 (DE3) cells assessed as slow dissociation rate at 12.5 uM by SPR assay. The essentials: (§2)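 p47phox SH3A-B (residues 151-285) immobilized at 4684 RU by His capture then amine coupling; compound injected at 12.5 μM in HBS pH 7.4 (10 mM Hepes, 150 mM NaCl, 0.005% Tween) at 25 °C. Sensorgrams were blank- and reference-subtracted with DMSO calibration. Complex then exposed to 2 mM TCEP.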

For assay [7] the target is unchanged. Nature of the assay: Binding affinity to immobilized recombinant human His-tagged p47phox SH3A-B domain (151 to 285 residues) expressed in Escherichia coli BL21 (DE3) cells at 12.5 uM in presence of TCEP by SPR assay. The procedure, abridged: as §2
For assay [8] the target is unchanged. Put plainly: Binding affinity to recombinant human His-tagged p47phox SH3A-B domain (151 to 285 residues) expressed in Escherichia coli BL21 (DE3) cells assessed as increase in protein molecular weight at 200 uM by ESI/LC-MS analysis.
The target is the same in assay [9]. Put plainly: Binding affinity to recombinant human His-tagged p47phox SH3A-B domain (151 to 285 residues) expressed in Escherichia coli BL21 (DE3) cells assessed as protein aggregation by measuring increase in maximum dimensions of the particles by SAXS study analysis. The essentials:
(§3)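 His-tag removed by HRV-3C protease. Protein (2-5.6 mg/mL, 130-370 μM final) was buffer-exchanged into 10 mM Hepes, 150 mM NaCl, 4% DMSO, pH 7.4, with 100 or 200 μM compound. Samples were held at 6 °C and measured at room temperature, λ 1.34 Å, q 0.01-0.5 Å−1. Fifteen to twenty 60 s frames were radially averaged, and buffer scattering was subtracted.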

The target is the same in assay [10]. Nature of the assay: Binding affinity to recombinant human His-tagged p47phox SH3A-B domain (151 to 285 residues) expressed in Escherichia coli BL21 (DE3) cells assessed as protein aggregation by measuring increase in SAXS-derived radius of gyration by SAXS study analysis. The procedure, abridged: as §3
Assay [11] has the same target. Put plainly: Binding affinity to recombinant human His-tagged p47phox SH3A-B domain (151 to 285 residues) expressed in Escherichia coli BL21 (DE3) cells assessed as protein aggregation by measuring increase in concentration-normalized scattering intensity by SAXS study analysis. The procedure, abridged:
as §3

The target is the same in assay [12]. Nature of the assay: Binding affinity to recombinant human His-tagged p47phox SH3A-B domain (151 to 285 residues) expressed in Escherichia coli BL21 (DE3) cells assessed as protein aggregation by SAXS study analysis. The note with it: TDE = time-dependent effect. The essentials: as §3
For assay [13] the target is unchanged. Nature of the assay: Binding affinity to recombinant human His-tagged 15N-labeled p47phox SH3A-B domain (151 to 285 residues) expressed in Escherichia coli BL21 (DE3) cells assessed as compound interaction with protein at Cys196 in SH3A domain by NMR spectroscopy.

Molecules are shown by their SMILES. The source made the active and inactive calls. No cut-off for these calls is given here.

For the compound `CC(=O)Nc1ccc2ccccc2n1`, the Ki in [1] (read-out: Ki) is > 2000 µM.
As for `CN1CCCN(Cc2ccc(CN)cc2)CC1`, the Ki entry in assay [1] is given as “Not Active”. For the same compound, the Kd in [2] is 418 µM.
As for `Cc1cc(N)c2ccccc2n1`, the Ki in assay [1] (read-out: Ki) is 1070 µM. Besides, in assay [2], the Kd is 521 µM.
With `Nc1ccc2cc(-c3ccc(Cl)cc3)ccc2n1`, the Ki in assay [1] (read-out: Ki) was > 2000 µM.
On the same count and under the same terms, the figure for `Cc1cc(N2CCN(C)CC2)c2ccccc2n1` is > 2000 µM; for `Nc1ccc2cc(OCCOCCOCCOCCOc3ccc4nc(N)ccc4c3)ccc2n1` it is 32.7 µM; for `Cc1cc(N2CCN(C(=O)OC(C)(C)C)CC2)c2ccccc2n1` it is > 2000 µM.
Turning to `Nc1ccnc2ccccc12` [QUINOLIN-4-AMINE], in assay [1] (read-out: Ki), the Ki worked out at 1520 µM. For the same compound, in [2], the Kd came to 765 µM.
Regarding `Cc1ccc2ccccc2n1` [QUINALDINE], the Ki in [1] (read-out: Ki) is > 2000 µM.
On the same count and under the same terms, under `Nc1cccc2ncccc12` stands > 2000 µM; under `Nc1ccc2cc(OCc3ccc(Cl)cc3)ccc2n1`, > 2000 µM.
On the same count and under the same terms, the figure for `Nc1ccc2ncccc2c1` is > 2000 µM; for `Nc1cccc2cccnc12` [8-AMINOQUINOLINE] it is > 2000 µM; for `c1cc(N2CCNCC2)ccn1` it is 302 µM.
Take `OCCOCCNc1ccc2ccccc2n1`: the Ki in assay [1] (read-out: Ki) is > 2000 µM.
The same measure, in the same setting: the figure for `Cc1cc(N2CCNCC2)nc2ccccc12` is 1070 µM; for `Nc1cc(OCc2ccc(Cl)cc2)c2ccccc2n1` it is > 2000 µM.
As to `Nc1ncccn1`, the Ki in assay [1] (read-out: Ki) is > 2000 µM.
The same measure, in the same setting: the figure for `Nc1ccc2cc(OCc3ccccc3)ccc2n1` is > 2000 µM.
Consider `O=c1c2ccccc2[se]n1-c1ccccc1` [EBSELEN], for which the Ki is 63 µM in [1] (read-out: Ki), > 300 µM in assay [3] and 12 µM in assay [5]. In assay [4], the Ratio Ki is > 10. In addition, the result in [6], in assay [8], in assay [9], in assay [10], in assay [11] and in assay [13] was Active. Besides, the outcome in assay [7] was inactive. For the same compound, the Activity entry in assay [12] was “Tde”.
With `c1ccc2c(N3CCNCC3)cccc2c1`, in [1] (read-out: Ki), the Ki was 1520 µM. For the same compound, the Kd in assay [2] is 366 µM.
The corresponding values for `c1ccc2nc(N3CCNCC3)ccc2c1` [QUIPAZINE] are 1410 µM and 420 µM.
With `Nc1ccc2cccc(O)c2n1`, the Ki in assay [1] (read-out: Ki) stood at 1380 µM.
Still for that read-out and setting: under `Nc1cc(Cl)c2ccccc2n1` stands > 2000 µM.
As for `Oc1ccc2ccccc2n1`, the Ki in assay [1] (read-out: Ki) was > 2000 µM.
Same read-out and setting: under `Nc1cc(O)c2ccccc2n1` stands > 2000 µM.
Turning to `Nc1ccc2cc(COc3ccc(Cl)cc3)ccc2n1`, the Ki in [1] (read-out: Ki) was > 2000 µM.
Same read-out and setting: the figure for `Nc1ccc2cc(OCC3CCCCC3)ccc2n1` is > 2000 µM; for `c1ccc2ncccc2c1` [QUINOLINE] it is > 2000 µM; for `NCc1ccc2ccccc2n1` it is > 2000 µM.
Same read-out and setting: under `COCCNc1ccc2ccccc2n1` stands > 2000 µM; under `Nc1ccccn1` [2-AMINOPYRIDINE], > 2000 µM; under `Nc1ccc2ccccc2c1` [NAPHTHYLAMINE], > 2000 µM.
`Nc1cnc2ccccc2c1`: in assay [1] (read-out: Ki), the Ki was > 2000 µM.

The term Kd denotes the concentration at which binding is half-saturated.
